Measured values published in ChEMBL document CHEMBL1130266, “Monoaryl- and bisaryldihydroxytropolones as potent inhibitors of inositol monophosphatase” (J Med Chem, 1997).

Test: Concentration required to inhibit the activity of inositol monophosphatase by 50%
Summary of the method: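 Human recombinant IMPase expressed in E. coli and purified to homogeneity. […] Enzyme adjusted so ≤10% substrate used. Duplicate rates at six inhibitor concentrations plus no-inhibitor control, fitted to v = V0/(1+[I]/IC50).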

SMILES | IC50
O=c1ccc(CCCCO)c(O)c(O)c1O | 5 µM
CC(=O)Nc1cccc(-c2cc(-c3cccc(NC(C)=O)c3)c(=O)c(O)c(O)c2O)c1 | 65 µM
O=c1c(O)c(Br)cc(Br)c(O)c1O | 10 µM
O=c1ccc(-c2ccc3ccccc3c2)c(O)c(O)c1O | > 100 µM
NCCc1ccc(-c2ccc(=O)c(O)c(O)c2O)cc1 | 90 µM
O=c1c(O)c(-c2ccsc2)cc(-c2ccsc2)c(O)c1O | 35 µM
O=c1ccc(-c2ccc(O)cc2)c(O)c(O)c1O | 10 µM
O=c1c(O)c(O)ccc(-c2cc(C(F)(F)F)cc(C(F)(F)F)c2)c1O | 10 µM
O=c1c(O)c(O)ccc(-c2cccc([N+](=O)[O-])c2)c1O | 8 µM
O=c1ccc(-c2ccccc2)c(O)c(O)c1O | 20 µM
O=c1c(O)c(O)ccc(-c2cc3ccccc3o2)c1O | 7 µM
O=c1ccc(-c2cncnc2)c(O)c(O)c1O | 10 µM
O=c1c(O)c(-c2cc3ccccc3o2)cc(-c2cc3ccccc3o2)c(O)c1O | 40 µM
O=c1c(O)c(-c2cc(C(F)(F)F)cc(C(F)(F)F)c2)cc(-c2cc(C(F)(F)F)cc(C(F)(F)F)c2)c(O)c1O | 70 µM
O=c1c(O)c(O)ccc(-c2cccc(O)c2O)c1O | 7 µM
O=c1c(O)c(O)ccc(-c2cccs2)c1O | 15 µM
O=c1ccc(-c2cccc3ccccc23)c(O)c(O)c1O | 20 µM
O=c1cccc(-c2ccccc2)c(O)c1O | 200 µM
O=c1c(O)c(O)ccc(-c2ccsc2)c1O | 25 µM

SMILES | IC50
O=Cc1cccc(-c2cc(-c3cccc(C=O)c3)c(O)c(=O)c(O)c2O)c1 | > 100 µM
O=c1c(O)c(-c2ccccc2F)cc(-c2ccccc2F)c(O)c1O | > 200 µM
O=c1c(O)c(-c2ccc(C(F)(F)F)cc2)cc(-c2ccc(C(F)(F)F)cc2)c(O)c1O | 200 µM
O=c1c(O)c(-c2ccc3ccccc3c2)cc(-c2ccc3ccccc3c2)c(O)c1O | > 100 µM
O=c1c(O)c(O)ccc(-c2cccc(C(F)(F)F)c2)c1O | 10 µM
O=c1c(O)c(-c2cccc3ccccc23)cc(-c2cccc3ccccc23)c(O)c1O | > 100 µM
O=c1c(O)c(-c2cccc(-c3nnc(-c4ccc5ccccc5c4)o3)c2)cc(-c2cccc(-c3nnc(-c4ccc5ccccc5c4)o3)c2)c(O)c1O | > 200 µM
CC(=O)Nc1cccc(-c2ccc(=O)c(O)c(O)c2O)c1 | 20 µM
O=c1c(O)c(O)ccc(-c2ccc(C(F)(F)F)cc2)c1O | 130 µM
O=c1c(O)c(-c2ccc(O)cc2)cc(-c2ccc(O)cc2)c(O)c1O | 10 µM
O=c1ccc(-c2ccccc2F)c(O)c(O)c1O | 65 µM
O=Cc1cccc(-c2ccc(O)c(O)c(=O)c2O)c1 | 20 µM
N#Cc1cccc(-c2cc(-c3cccc(C#N)c3)c(O)c(=O)c(O)c2O)c1 | 30 µM
O=c1ccc(-c2cccc(-c3nnc(-c4ccc5ccccc5c4)o3)c2)c(O)c(O)c1O | 40 µM
N#Cc1cccc(-c2ccc(=O)c(O)c(O)c2O)c1 | 4 µM
O=c1c(O)c(-c2cccc([N+](=O)[O-])c2)cc(-c2cccc([N+](=O)[O-])c2)c(O)c1O | 20 µM
O=c1c(O)c(-c2cccc(C(F)(F)F)c2)cc(-c2cccc(C(F)(F)F)c2)c(O)c1O | > 200 µM
O=c1c(O)cccc(O)c1O | 10 µM
O=c1c(O)c(O)ccc2cc(O)c(O)c(O)c12 | > 200 µM
